# Results published in ChEMBL document CHEMBL3739417, “Synthesis and biological evaluation of novel 4,5-disubstituted 2H-1,2,3-triazoles as cis-constrained analogues of combretastatin A-4” (2015).
# How the values were obtained:
# Type in all cases: functional
# U-251 = experiment: Growth inhibition of human U251 cells after 48 hrs by sulforhodamine B assay; details: U-251, 48 h
# In short: (§1)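 NCI-60 panel screen by SRB assay (Rubinstein method). Percentage growth taken from optical density of SRB colour, read before and 48 hrs after exposure to compound or vehicle control. All analogues first screened at 10^-5 M. Analogues giving 60% growth inhibition at that level in at least eight lines then went to a five-concentration dose-response study.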
# MDA-MB-468 = experiment: Growth inhibition of human MDA-MB-468 cells after 48 hrs by sulforhodamine B assay; details: MDA-MB-468, 48 h; in short: as §1
# [1] = Growth inhibition of human RPMI8226 cells after 48 hrs by sulforhodamine B assay; details: RPMI-8226, 48 h; in short: as §1
# [2] = Growth inhibition of human SF268 cells after 48 hrs by sulforhodamine B assay; details: SF-268, 48 h; in short: as §1
# A498 = experiment: Growth inhibition of human A498 cells after 48 hrs by sulforhodamine B assay; details: A498, 48 h
# In short: (§2)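 NCI-60 sulforhodamine B screen. Compounds were first tested at a single dose of 10⁻⁵ M; hits, defined as ≥60% growth inhibition in at least eight lines, went on to a five-concentration dose–response. SRB optical density was read before and 48 h after exposure to compound or vehicle. Percentage growth was calculated from OD.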
# [3] = Growth inhibition of human DU145 cells after 48 hrs by sulforhodamine B assay; details: DU-145, 48 h; in short: as §1
# MDA-MB-435 = experiment: Growth inhibition of human MDA-MB-435 cells after 48 hrs by sulforhodamine B assay; details: MDA-MB-435, 48 h; in short: as §2
# SK-MEL-2 = experiment: Growth inhibition of human SK-MEL-2 cells after 48 hrs by sulforhodamine B assay; details: SK-MEL-2, 48 h; in short: as §1
# A549 = experiment: Growth inhibition of human A549/ATCC cells after 48 hrs by sulforhodamine B assay; details: A549, 48 h; in short: as §1
# NCI-H460 = experiment: Growth inhibition of human NCI-H460 cells after 48 hrs by sulforhodamine B assay; details: NCI-H460, 48 h; in short: as §1
# [4] = Growth inhibition of human HCT15 cells after 48 hrs by sulforhodamine B assay; details: HCT-15, 48 h; in short: as §1
# MCF7 = experiment: Growth inhibition of human MCF7 cells after 48 hrs by sulforhodamine B assay; details: MCF7, 48 h; in short: as §1
# [5] = Growth inhibition of human PC3 cells after 48 hrs by sulforhodamine B assay; details: PC-3, 48 h; in short: as §1
# [6] = Growth inhibition of human UO31 cells after 48 hrs by sulforhodamine B assay; details: UO-31, 48 h; in short: as §1
# ACHN = experiment: Growth inhibition of human ACHN cells after 48 hrs by sulforhodamine B assay; in short: as §1
# [7] = Growth inhibition of human HL-60(TB) cells after 48 hrs by sulforhodamine B assay; details: HL-60, 48 h; in short: as §1
# [8] = Growth inhibition of human HOP92 cells after 48 hrs by sulforhodamine B assay; details: HOP-92, 48 h; in short: as §1
# [9] = Growth inhibition of human OVCAR3 cells after 48 hrs by sulforhodamine B assay; details: OVCAR-3, 48 h; in short: as §2
# KM12 = experiment: Growth inhibition of human KM12 cells after 48 hrs by sulforhodamine B assay; details: KM12, 48 h; in short: as §1
# SK-MEL-5 = experiment: Growth inhibition of human SK-MEL-5 cells after 48 hrs by sulforhodamine B assay; details: SK-MEL-5, 48 h; in short: as §1
# MDA-MB-231 = experiment: Growth inhibition of human MDA-MB-231 cells after 48 hrs by sulforhodamine B assay; details: MDA-MB-231, 48 h; in short: as §1
# [10] = Growth inhibition of human MOLT4 cells after 48 hrs by sulforhodamine B assay; details: MOLT-4, 48 h; in short: as §1
# [11] = Growth inhibition of human SF295 cells after 48 hrs by sulforhodamine B assay; details: SF-295, 48 h; in short: as §1
# [12] = Growth inhibition of human HOP62 cells after 48 hrs by sulforhodamine B assay; details: HOP-62, 48 h; in short: as §1
# [13] = Growth inhibition of human SKOV3 cells after 48 hrs by sulforhodamine B assay; details: SK-OV-3, 48 h; in short: as §1
# NCI-H23 = experiment: Growth inhibition of human NCI-H23 cells after 48 hrs by sulforhodamine B assay; details: NCI-H23, 48 h; in short: as §1
# K562 = experiment: Growth inhibition of human K562 cells after 48 hrs by sulforhodamine B assay; details: K562, 48 h; in short: as §1
# [14] = Growth inhibition of human COLO205 cells after 48 hrs by sulforhodamine B assay; details: COLO 205, 48 h; in short: as §1
# [15] = Growth inhibition of human SNB75 cells after 48 hrs by sulforhodamine B assay; details: SNB-75, 48 h; in short: as §1
# [16] = Growth inhibition of human SW620 cells after 48 hrs by sulforhodamine B assay; details: SW-620, 48 h; in short: as §1
# [17] = Growth inhibition of human LOXIMVI cells after 48 hrs by sulforhodamine B assay; details: LOX IMVI; in short: as §1
# HT-29 = experiment: Growth inhibition of human HT-29 cells after 48 hrs by sulforhodamine B assay; details: HT-29, 48 h; in short: as §1
# [18] = Growth inhibition of human HCC2998 cells after 48 hrs by sulforhodamine B assay; details: HCC 2998, 48 h; in short: as §1
# [19] = Growth inhibition of human NCI-ADR-RES cells after 48 hrs by sulforhodamine B assay; in short: as §1
# CCRF-CEM = experiment: Growth inhibition of human CCRF-CEM cells after 48 hrs by sulforhodamine B assay; in short: as §1
# 786-0 = experiment: Growth inhibition of human 786-0 cells after 48 hrs by sulforhodamine B assay; details: 786-0, 48 h; in short: as §1
# CAKI-1 = experiment: Growth inhibition of human CAKI-1 cells after 48 hrs by sulforhodamine B assay; details: CAKI-1, 48 h; in short: as §1
# [20] = read-out: LD50 (the source's name)
smiles,measurement,setting,value
COc1ccc(-c2nn[nH]c2-c2cc(OC)c(OC)c(OC)c2)cc1,GI50,U-251,< 10 nM
same,CC50,U-251; [20],> 100000 nM
same,GI50,MDA-MB-468,< 10 nM
same,CC50,MDA-MB-468; [20],> 100000 nM
same,GI50,[1],< 10 nM
same,CC50,[1]; [20],> 100000 nM
same,GI50,[2],< 10 nM
same,CC50,[2]; [20],> 100000 nM
same,GI50,A498,< 10 nM
same,TGI,A498,< 10 nM
same,LC50 (50% net cell kill),A498; read-out: LD50,> 100000 nM
same,GI50,[3],< 10 nM
same,CC50,[3]; [20],> 100000 nM
same,GI50,MDA-MB-435,< 10 nM
same,TGI,MDA-MB-435,< 10 nM
same,LC50 (concentration killing 50% of cells),MDA-MB-435; read-out: LD50,> 100000 nM
same,GI50,SK-MEL-2,< 10 nM
same,CC50,SK-MEL-2; [20],> 100000 nM
same,GI50,A549,< 10 nM
same,CC50,A549; [20],> 100000 nM
same,GI50,NCI-H460,< 10 nM
same,CC50,NCI-H460; [20],> 100000 nM
same,GI50,[4],< 10 nM
same,CC50,[4]; [20],> 100000 nM
same,GI50,MCF7,< 10 nM
same,CC50,MCF7; [20],> 100000 nM
same,GI50,[5],< 10 nM
same,CC50,[5]; [20],> 100000 nM
same,GI50,[6],< 10 nM
same,LC50 (concentration killing 50% of cells),[6]; read-out: LD50,> 100000 nM
same,GI50,ACHN,< 10 nM
same,CC50,ACHN; [20],> 100000 nM
same,GI50,[7],< 10 nM
same,CC50,[7]; [20],> 100000 nM
same,GI50,[8],< 10 nM
same,CC50,[8]; [20],> 100000 nM
same,GI50,[9],< 10 nM
same,TGI,[9],< 10 nM
same,LC50 (concentration giving 50% net cell kill),[9]; read-out: LD50,> 100000 nM
same,GI50,KM12,< 10 nM
same,LC50 (concentration killing 50% of cells),KM12; read-out: LD50,> 100000 nM
same,GI50,SK-MEL-5,< 10 nM
same,CC50,SK-MEL-5; [20],> 100000 nM
same,GI50,MDA-MB-231,< 10 nM
same,CC50,MDA-MB-231; [20],> 100000 nM
same,GI50,[10],12 nM
same,CC50,[10]; [20],> 100000 nM
same,GI50,[11],< 10 nM
same,CC50,[11]; [20],> 100000 nM
same,GI50,[12],< 10 nM
same,LC50 (concentration killing 50% of cells),[12]; read-out: LD50,> 100000 nM
same,GI50,[13],< 10 nM
same,LC50 (concentration killing 50% of cells),[13]; read-out: LD50,> 100000 nM
same,GI50,NCI-H23,< 10 nM
same,LC50 (concentration giving 50% cell kill),NCI-H23; read-out: LD50,> 100000 nM
same,GI50,K562,< 10 nM
same,CC50,K562; [20],> 100000 nM
same,GI50,[14],29 nM
same,CC50,[14]; [20],> 100000 nM
same,GI50,[15],< 10 nM
same,CC50,[15]; [20],> 100000 nM
same,GI50,[16],< 10 nM
same,LD50 (concentration killing 50% of cells),[16],> 100 µM
same,GI50,[17],< 10 nM
same,CC50,[17]; [20],> 100000 nM
same,GI50,HT-29,< 10 nM
same,LC50 (concentration killing 50% of cells),HT-29; read-out: LD50,> 100000 nM
same,GI50,[18],24 nM
same,CC50,[18]; [20],> 100000 nM
same,GI50,[19],< 10 nM
same,CC50,[19]; [20],> 100000 nM
same,GI50,CCRF-CEM,< 10 nM
same,LC50 (concentration killing 50% of cells),CCRF-CEM; read-out: LD50,> 100000 nM
same,GI50,786-0,< 10 nM
same,LC50 (concentration killing 50% of cells),786-0; read-out: LD50,> 100000 nM
same,GI50,CAKI-1,< 10 nM
same,CC50,CAKI-1; [20],> 100000 nM
